Measured values collected from several papers.
Each line is one published result; the experiments were not run side by side.
Target: Mitogen-activated protein kinase kinase kinase kinase 4 (MAP4K4, Homo sapiens, UniProt O95819)

For `O=C(Nc1cnn(-c2csc(C(=O)NC3COC3)c2)c1)Nc1c(F)cccc1Cl`, the remaining activity was 90.4% (enzyme activity, inhibitor; 5 µM).
For `CCCCN(CCCC)C(=O)CN1C[C@@H](c2cc(OC)c3c(c2)OCO3)[C@H](C(=O)O)[C@H]1CC(C)(C)CCC`, the remaining binding was 88.9% (cell-free assay, competition with immobilised ligand; 1 µM).
`Nc1ncnc2occ(-c3ccc(NC(=O)Nc4cc(C(F)(F)F)ccc4F)cc3)c12` gave a remaining signal of 0% (cell-free assay, inhibitor; 20 µM).
The remaining binding of `CC(C)CC(=O)N1CCc2nc(-c3ccc(Br)cc3)nc(N(C)Cc3ccccc3)c2C1` is reported as 84% (cell-free assay, competition with immobilised ligand; 0.1 µM).
For `CC(C)(C)c1nc2c(s1)c1nc(N)ncc1c1ccc(NS(=O)(=O)c3c(F)cccc3F)c(F)c12`, the remaining activity was 95% (enzyme activity, inhibitor, radiometric; 1 µM).
`Cc1c(NC(=O)c2cc(C(N)=O)nc3cc(F)ccc23)c(C(F)(F)F)nn1Cc1ccc(C(C)(C)C)cc1` gave a remaining binding of 76% (cell-free assay, competition with immobilised ligand; 1 µM).
`CS(=O)(=O)CCNCc1ccc(-c2ccc3ncnc(Nc4ccc(OCc5cccc(F)c5)c(Cl)c4)c3c2)o1` gave a remaining signal of 111% (cell-free assay; 0.5 µM).
`Cc1nc(C2CCN(C(=O)c3ccc(OC(F)(F)F)cc3N)CC2)c2ncc(N3CCN(C)CC3)cc2n1` gave a remaining binding of 100% (cell-free assay, competition with immobilised ligand; 1 µM).
`Cc1ccc(C(=O)Nc2ccc(CN3CCN(C)CC3)c(C(F)(F)F)c2)cc1C#Cc1cnc2cccnn12` gave a remaining activity of 27% (enzyme activity, inhibitor; 23.5 nM).
`COc1cc2ncnc(Nc3ccc(Oc4ccccc4)cc3C)c2cc1OC` has an inhibition of 6% (enzyme activity, inhibitor; 1 µM).
The remaining signal of `Oc1ccc(-c2nc(-c3ccncc3)c(-c3ccc(F)cc3)[nH]2)cc1` is reported as 86.5% (cell-free assay; 0.5 µM).
For `CO[C@@H](C)c1c(Nc2ccc([C@@H](N(C)C(=O)C3CCS(=O)(=O)CC3)C(F)(F)F)cc2)cnc2cc(Cl)nn12`, the remaining binding was 100% (cell-free assay, competition with immobilised ligand; 1 µM).
For `COc1cc(Cl)c(C(=O)N[C@@H](CN[C@H]2CC[C@@H](N)CC2)Cc2ccc(C#N)cc2)cc1-c1ccc(CN[C@H](C)c2ccc(C)cc2)o1`, the remaining activity was 96% (enzyme activity, inhibitor; 1 µM).
For `Oc1cccc(-c2nc(N3CCOCC3)c3oc4ncccc4c3n2)c1`, the remaining signal was 91.4% (cell-free assay; 0.5 µM).
`CC/C(=N\NC(=O)NCc1cccc(O)c1)c1ccc(O)c(C)c1O` has an inhibition of 3.8% (enzyme activity, inhibitor; 0.1 µM).
For `CN1CC(Oc2cnc(C#N)cc2-c2ccn3nc(NC(=O)C4CC4)cc3c2)C1`, the inhibition was 13% (enzyme activity, inhibitor; 1 µM).
`Cc1ccc(Nc2nccc(N(C)c3ccc4c(C)n(C)nc4c3)n2)cc1S(N)(=O)=O` has a remaining activity of 77.4% (enzyme activity, inhibitor; 0.5 µM).
